# Results reported in ChEMBL document CHEMBL1156338 (J Med Chem, 2010).
# pKd, pKi: −log10 of the molar value.
# Tests used:
# [1] = target: T1, Mitogen-activated protein kinase 12 (Homo sapiens, UniProt P53778); test: Inhibition of p38-gamma
# T1 sequence (P53778 whole entry): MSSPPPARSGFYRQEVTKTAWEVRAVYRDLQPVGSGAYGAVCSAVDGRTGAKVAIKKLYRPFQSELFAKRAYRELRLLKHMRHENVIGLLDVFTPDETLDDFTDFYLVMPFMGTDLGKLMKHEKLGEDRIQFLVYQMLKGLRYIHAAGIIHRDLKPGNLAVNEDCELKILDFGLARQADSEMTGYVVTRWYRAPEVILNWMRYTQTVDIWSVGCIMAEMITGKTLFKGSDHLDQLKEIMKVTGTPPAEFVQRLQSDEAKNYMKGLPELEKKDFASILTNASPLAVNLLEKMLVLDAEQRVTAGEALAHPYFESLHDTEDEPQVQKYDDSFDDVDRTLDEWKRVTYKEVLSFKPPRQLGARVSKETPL
# [2] = AUC (0 to infinity) in Sprague-Dawley rat at 2 mg/kg, po; format: ADME, organism-based; set-up: time infinity, dose 2 mg/kg, route oral; conditions: plasma
# Cytochrome P450 1A2 = target: T2, Cytochrome P450 1A2 (Homo sapiens, UniProt P05177); test: Induction of CYP1A2 in human hepatocytes at 25 uM; format: ADME, cell-based, Hepatocyte
# T2 sequence (P05177 whole entry): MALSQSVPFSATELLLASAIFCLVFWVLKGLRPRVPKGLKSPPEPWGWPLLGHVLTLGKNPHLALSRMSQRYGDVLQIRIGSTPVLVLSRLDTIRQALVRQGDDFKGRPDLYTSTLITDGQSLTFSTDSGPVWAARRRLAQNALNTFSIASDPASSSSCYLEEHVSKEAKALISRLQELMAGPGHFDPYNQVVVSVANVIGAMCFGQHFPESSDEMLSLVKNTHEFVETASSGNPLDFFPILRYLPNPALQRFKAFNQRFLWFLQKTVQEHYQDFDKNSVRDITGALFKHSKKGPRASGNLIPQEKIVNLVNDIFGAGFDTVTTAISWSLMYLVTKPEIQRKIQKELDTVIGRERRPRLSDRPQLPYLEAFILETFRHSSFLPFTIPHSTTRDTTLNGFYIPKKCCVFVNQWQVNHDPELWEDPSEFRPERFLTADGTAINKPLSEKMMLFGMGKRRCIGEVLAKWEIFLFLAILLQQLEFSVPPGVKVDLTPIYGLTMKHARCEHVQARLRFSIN
# Rattus norvegicus = test: Antiarthritic activity against porcine type 2 collagen-induced arthritis in po dosed Lewis rat model assessed as reduction of paw swelling administered qd for 7 days relative to control; format: functional
# Outline: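 Arthritis induced by intradermal porcine type II collagen emulsified 1:1 in incomplete Freund's adjuvant; rats grouped at disease onset (day 0, 10-12 days after immunization). Oral dosing once daily for 7 days in vehicle 15% HPBCD, 1% HPMC, 1% Pluronic F68, pH 2.2.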
# [3] = target: T3, Nuclear receptor subfamily 1 group I member 2 (Homo sapiens, UniProt O75469); test: Transactivation of human PXR expressed in HepG2 cells at 10 uM after 24 hrs by luciferase reporter gene assay relative to rifampin; format: cell-based; conditions: hepg2, 24 h
# T3 sequence (O75469 whole entry): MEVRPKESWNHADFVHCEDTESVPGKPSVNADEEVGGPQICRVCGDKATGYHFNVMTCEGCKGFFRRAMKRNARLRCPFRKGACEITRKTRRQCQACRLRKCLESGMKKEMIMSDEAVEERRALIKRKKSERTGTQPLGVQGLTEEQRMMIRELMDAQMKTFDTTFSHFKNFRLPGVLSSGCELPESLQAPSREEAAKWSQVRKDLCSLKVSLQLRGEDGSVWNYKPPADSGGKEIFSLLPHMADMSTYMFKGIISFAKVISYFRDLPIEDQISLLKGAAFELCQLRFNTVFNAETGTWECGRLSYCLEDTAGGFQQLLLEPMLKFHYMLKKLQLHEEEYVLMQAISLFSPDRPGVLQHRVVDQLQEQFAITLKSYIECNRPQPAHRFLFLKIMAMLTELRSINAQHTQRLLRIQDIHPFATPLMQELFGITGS
# Outline: (§1)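 HepG2 cells transfected with a CYP3A4-promoter luciferase reporter and human PXR cDNA. Compound added from DMSO stocks to final 2 and 10 μM in buffer and incubated 24 h. Luciferase activity read by chemiluminescence and reported as percent of the rifampin (10 μM) positive control.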
# [4] = target: T3, Nuclear receptor subfamily 1 group I member 2; test: Transactivation of human PXR expressed in HepG2 cells at 2 uM after 24 hrs by luciferase reporter gene assay relative to rifampin; format: cell-based; conditions: hepg2, 24 h; outline: as §1
# [5] = target: T4, Mitogen-activated protein kinase 11 (Homo sapiens, UniProt Q15759); test: Inhibition of p38beta
# T4 sequence (Q15759 whole entry): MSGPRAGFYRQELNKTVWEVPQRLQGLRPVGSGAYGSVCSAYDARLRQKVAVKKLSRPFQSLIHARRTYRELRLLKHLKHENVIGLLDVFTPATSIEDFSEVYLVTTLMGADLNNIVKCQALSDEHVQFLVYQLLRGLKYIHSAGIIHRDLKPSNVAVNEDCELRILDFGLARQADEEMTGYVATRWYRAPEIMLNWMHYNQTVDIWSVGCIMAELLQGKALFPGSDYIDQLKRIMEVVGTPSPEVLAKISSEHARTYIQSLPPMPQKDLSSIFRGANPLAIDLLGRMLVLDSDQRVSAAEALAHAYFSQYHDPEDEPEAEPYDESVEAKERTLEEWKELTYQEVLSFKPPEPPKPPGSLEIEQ
# [6] = target: T4, Mitogen-activated protein kinase 11; test: Binding affinity to p38beta
smiles,measurement,setting,value
Cc1ccc(C(=O)NC2CC2)cc1-c1cc2cnn(-c3c(F)cccc3F)c2n(C)c1=O,pKi,[1],5.46
same,AUC(0-inf),[2],3990 ng·h/mL
same,Activity,Cytochrome P450 1A2,Not Active
same,Activity,Rattus norvegicus,Dose-dependent effect
same,ED50,Rattus norvegicus; 168 h,≤ 0.01 mg/kg
same,Activity,[3],13%
same,Activity,[4],5%
same,pKi,[5],8.60
same,pKd,[6],9.17
